# Experimental data: ChEMBL document CHEMBL1152738, “Synthesis and in vitro antitubercular activity of a series of quinoline derivatives” (2009)
# System: Mycobacterium tuberculosis
# Assay: Antitubercular activity against Mycobacterium tuberculosis H37Rv after 5 days by microplate alamar blue assay
# Type: functional
# Conditions: 120 h
# Outline: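 M. tuberculosis H37Rv (ATCC 27294, rifampin- and isoniazid-susceptible) tested by MABA. Compounds serially diluted directly in Middlebrook 7H9 broth in 96-well plates, which were sealed and incubated at 37 °C for 5 days. A fresh 1:1 Alamar Blue/10% Tween 80 mix was then added and plates were incubated 24 h more. MIC was the lowest concentration preventing the blue-to-pink colour change.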
row,Structure (SMILES),MIC [µg/mL]
1,[N-]=[N+]=Nc1ccnc2cc(Cl)ccc12,> 100
2,CC[C@@H](CO)Nc1ccnc2cc(Cl)ccc12,> 100
3,NCCCCNc1ccnc2cc(Cl)ccc12,> 100
4,OCCCNc1ccnc2cc(Cl)ccc12,> 100
5,CCC(CCl)Nc1ccnc2cc(Cl)ccc12 (configuration not stated),50
6,ClCCNc1ccnc2cc(Cl)ccc12,12.5
7,ClCCNc1ccnc2ccccc12,> 100
8,[N-]=[N+]=NCCNc1ccnc2cc(Cl)ccc12,50
9,CNCCNc1ccnc2cc(Cl)ccc12,> 100
10,CC[C@H](CO)Nc1ccnc2cc(Cl)ccc12,> 100
11,NCCCCCCCCCCNc1ccnc2cc(Cl)ccc12,3.12
12,OCCNc1ccnc2cc(Cl)ccc12,> 100
13,N#CCCNc1ccnc2cc(Cl)ccc12,> 100
14,C=C[C@H]1CN2CC[C@H]1C[C@H]2[C@H](O)c1ccnc2ccc(OC)cc12 [QUININE],100
15,Nc1ccnc2cc(Cl)ccc12,> 100
16,CCC(CO)Nc1ccnc2cc(Cl)ccc12 (racemic),> 100
17,CNc1ccnc2cc(Cl)ccc12,100
18,NCCCCCCNc1ccnc2cc(Cl)ccc12,25
19,CCCCNc1ccnc2ccccc12,50

row,Structure (SMILES),MIC [µg/mL]
1,CC(C)Nc1ccnc2cc(Cl)ccc12,50
2,CCCCNCCNc1ccnc2cc(Cl)ccc12,> 100
3,Nc1ccnc2ccccc12 [QUINOLIN-4-AMINE],> 100
4,CCCNc1ccnc2cc(Cl)ccc12,50
5,CCN(CC)Cc1cc(Nc2ccnc3cc(Cl)ccc23)ccc1O.Cl,100
6,NCCCCCCCCNc1ccnc2cc(Cl)ccc12,6.25
7,OCCNCCNc1ccnc2cc(Cl)ccc12,> 100
8,OCCNc1ccnc2ccccc12,> 100
9,Clc1ccc2c(NCCNC3CCCCC3)ccnc2c1,100
10,COc1cc(NC(C)CCCN)c2ncccc2c1 (configuration not stated) [PRIMAQUINE],50
11,ClCCCNc1ccnc2cc(Cl)ccc12,50
12,CCCNCCNc1ccnc2cc(Cl)ccc12,100
13,OC(c1cc(C(F)(F)F)nc2c(C(F)(F)F)cccc12)C1CCCCN1 (configuration not stated) [MEFLOQUINE],25
14,NCCCNc1ccnc2cc(Cl)ccc12,> 100
15,NCCNc1ccnc2cc(Cl)ccc12,> 100
16,CCCCNc1ccnc2cc(Cl)ccc12,12.5
17,CC(C)NCCNc1ccnc2cc(Cl)ccc12,> 100
18,Clc1ccc2c(NCCNCc3ccccc3)ccnc2c1,50
